# Reference: ChEMBL document CHEMBL2157987, “Benzimidazole bearing oxadiazole and triazolo-thiadiazoles nucleus: design and synthesis as anticancer agents” (2012)
# Key:
# Type in all cases: functional
# UO-31 = assay: Cytotoxicity against human UO31 cells after 48 hrs by SRB assay; conditions: UO-31, 48 h
# Procedure, shortened: (§1)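 Cells were grown in RPMI 1640 with 5% FBS and 2 mM L-glutamine, then held 24 h at 37 °C and 5% CO2 before dosing. TCA-fixed time-zero plates were kept. Compound was dissolved in DMSO and given at five 10-fold dilutions for 48 h. Cells were fixed with cold TCA (10% final), stained with 0.4% SRB and read at 515 nm. GI50, TGI and LC50 came from Ti/Tz/control growth formulas.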
# Malme-3M = assay: Cytotoxicity against human MALME-3M cells after 48 hrs by SRB assay
# Procedure, shortened: (§2)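 Five-dose NCI-60 panel screen: cells grown in RPMI 1640 with 5% FBS and 2 mM L-glutamine, preincubated 24 h at 37 °C, 5% CO2. Five 10-fold dilutions, 0.01–100 µM, applied for 48 h. Fixed with cold TCA (10% final), stained with 0.4% SRB, absorbance read at 515 nm. GI50, TGI and LC50 were taken from log concentration versus % growth curves using time-zero plates.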
# SR = assay: Cytotoxicity against human SR cells after 48 hrs by SRB assay; procedure, shortened: as §1
# SNB-75 = assay: Cytotoxicity against human SNB75 cells after 48 hrs by SRB assay; conditions: SNB-75, 48 h; procedure, shortened: as §1
# K562 = assay: Cytotoxicity against human K562 cells after 48 hrs by SRB assay; conditions: K562, 48 h; procedure, shortened: as §2
# SW-620 = assay: Cytotoxicity against human SW620 cells after 48 hrs by SRB assay; conditions: SW-620, 48 h; procedure, shortened: as §1
# MDA-MB-435 [1] = assay: Cytotoxicity against human MDA-MB-435 cells after 48 hrs by SRB assay; conditions: MDA-MB-435, 48 h; procedure, shortened: as §2
# RXF 393 = assay: Cytotoxicity against human RXF393 cells after 48 hrs by SRB assay; conditions: RXF 393, 48 h; procedure, shortened: as §2
# MCF7 = assay: Cytotoxicity against human MCF7 cells after 48 hrs by SRB assay; conditions: MCF7, 48 h; procedure, shortened: as §2
# HCC 2998 = assay: Cytotoxicity against human HCC2998 cells after 48 hrs by SRB assay; conditions: HCC 2998, 48 h; procedure, shortened: as §2
# T47D = assay: Cytotoxicity against human T47D cells after 48 hrs by SRB assay; procedure, shortened: as §1
# LOX IMVI = assay: Cytotoxicity against human LOXIMVI cells after 48 hrs by SRB assay; procedure, shortened: as §2
# SF-268 = assay: Cytotoxicity against human SF268 cells after 48 hrs by SRB assay; conditions: SF-268, 48 h; procedure, shortened: as §2
# TK-10 = assay: Cytotoxicity against human TK10 cells after 48 hrs by SRB assay; conditions: TK-10, 48 h; procedure, shortened: as §1
# MDA-MB-435 [2] = assay: Cytotoxicity against human MDA-MB-435 cells assessed as cell growth at 10 uM after 48 hrs by SRB assay; conditions: MDA-MB-435, 48 h, read-out: Activity
# Procedure, shortened: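 NCI single-dose screen at 10 µM. Cells were incubated 48 h and the end point was read by sulforhodamine B protein staining. Results are given as percent growth of treated cells relative to untreated controls. Growth of 32% or less was counted as active.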
# NCI/ADR-RES = assay: Cytotoxicity against human NCI/ADR-RES cells after 48 hrs by SRB assay; procedure, shortened: as §2
# HCT-116 = assay: Cytotoxicity against human HCT116 cells after 48 hrs by SRB assay; conditions: HCT-116, 48 h; procedure, shortened: as §2
# EKVX = assay: Cytotoxicity against human EKVX cells after 48 hrs by SRB assay; procedure, shortened: as §2
# HOP-62 = assay: Cytotoxicity against human HOP62 cells after 48 hrs by SRB assay; conditions: HOP-62, 48 h; procedure, shortened: as §2
# [3] = read-out: LC50 (the source's name)
# [4] = read-out: pLC50 (the source's name) (converted)
compound,measurement,setting,value
Nc1cc(Br)c(-c2nnc(CCC(=O)c3nc4ccccc4[nH]3)o2)c(Br)c1,GI50,UO-31,4.07 µM
same,CC50,UO-31; [3],> 100 µM
same,TGI,UO-31; read-out: TGI,> 100 µM
same,CC50,UO-31; [4],> 100 µM
same,TGI,UO-31; read-out: pTGI,> 100 µM
same,GI50,Malme-3M,2.04 µM
same,CC50,Malme-3M; [3],> 100 µM
same,TGI,Malme-3M; read-out: TGI,17.2 µM
same,CC50,Malme-3M; [4],> 100 µM
same,TGI,Malme-3M; read-out: pTGI (converted),17.4 µM
same,GI50,SR,4.17 µM
same,CC50,SR; [3],> 100 µM
same,TGI,SR; read-out: TGI,> 100 µM
same,CC50,SR; [4],> 100 µM
same,TGI,SR; read-out: pTGI,> 100 µM
same,GI50,SNB-75,2.95 µM
same,CC50,SNB-75; [3],> 100 µM
same,TGI,SNB-75; read-out: TGI,20.5 µM
same,CC50,SNB-75; [4],> 100 µM
same,TGI,SNB-75; read-out: pTGI (converted),20.4 µM
same,GI50,K562,2.88 µM
same,CC50,K562; [3],> 100 µM
same,TGI,K562; read-out: TGI,> 100 µM
same,CC50,K562; [4],> 100 µM
same,TGI,K562; read-out: pTGI,> 100 µM
same,GI50,SW-620,3.31 µM
same,CC50,SW-620; [3],> 100 µM
same,TGI,SW-620; read-out: TGI,> 100 µM
same,CC50,SW-620; [4],> 100 µM
same,TGI,SW-620; read-out: pTGI,> 100 µM
same,GI50,MDA-MB-435 [1],1.55 µM
same,CC50,MDA-MB-435 [1]; [3],8.83 µM
same,TGI,MDA-MB-435 [1]; read-out: TGI,3.71 µM
same,CC50,MDA-MB-435 [1]; [4],8.91 µM
same,TGI,MDA-MB-435 [1]; read-out: pTGI (converted),3.72 µM
same,GI50,RXF 393,12.9 µM
same,CC50,RXF 393; [3],> 100 µM
same,TGI,RXF 393; read-out: TGI,58.6 µM
same,CC50,RXF 393; [4],> 100 µM
same,TGI,RXF 393; read-out: pTGI (converted),58.9 µM
same,GI50,MCF7,3.09 µM
same,CC50,MCF7; [3],> 100 µM
same,TGI,MCF7; read-out: TGI,> 100 µM
same,CC50,MCF7; [4],> 100 µM
same,TGI,MCF7; read-out: pTGI,> 100 µM
same,GI50,HCC 2998,11 µM
same,CC50,HCC 2998; [3],> 100 µM
same,TGI,HCC 2998; read-out: TGI,42.5 µM
same,CC50,HCC 2998; [4],> 100 µM
same,TGI,HCC 2998; read-out: pTGI (converted),42.7 µM
same,GI50,T47D,23.4 µM
same,LC50,T47D; read-out: LC50,> 100 µM
same,TGI,T47D; read-out: TGI,> 100 µM
same,LC50,T47D; read-out: pLC50 (converted),> 100 µM
same,TGI,T47D; read-out: pTGI,> 100 µM
same,GI50,LOX IMVI,3.24 µM
same,CC50,LOX IMVI; [3],> 100 µM
same,TGI,LOX IMVI; read-out: TGI,46.4 µM
same,CC50,LOX IMVI; [4],> 100 µM
same,TGI,LOX IMVI; read-out: pTGI (converted),46.8 µM
same,GI50,SF-268,5.13 µM
same,CC50,SF-268; [3],> 100 µM
same,TGI,SF-268; read-out: TGI,81.6 µM
same,CC50,SF-268; [4],> 100 µM
same,TGI,SF-268; read-out: pTGI (converted),81.3 µM
same,GI50,TK-10,36.3 µM
same,LC50,TK-10; read-out: LC50,> 100 µM
same,TGI,TK-10; read-out: TGI,> 100 µM
same,LC50,TK-10; read-out: pLC50 (converted),> 100 µM
same,TGI,TK-10; read-out: pTGI,> 100 µM
same,growth at 10 µM,MDA-MB-435 [2],5.71%
same,GI50,NCI/ADR-RES,22.4 µM
same,CC50,NCI/ADR-RES; [3],> 100 µM
same,TGI,NCI/ADR-RES; read-out: TGI,> 100 µM
same,CC50,NCI/ADR-RES; [4],> 100 µM
same,TGI,NCI/ADR-RES; read-out: pTGI,> 100 µM
same,GI50,HCT-116,8.32 µM
same,CC50,HCT-116; [3],> 100 µM
same,TGI,HCT-116; read-out: TGI,> 100 µM
same,CC50,HCT-116; [4],> 100 µM
same,TGI,HCT-116; read-out: pTGI,> 100 µM
same,GI50,EKVX,22.9 µM
same,CC50,EKVX; [3],> 100 µM
same,TGI,EKVX; read-out: TGI,> 100 µM
same,CC50,EKVX; [4],> 100 µM
same,TGI,EKVX; read-out: pTGI,> 100 µM
same,GI50,HOP-62,23.4 µM
same,CC50,HOP-62; [3],> 100 µM
same,TGI,HOP-62; read-out: TGI,> 100 µM
same,CC50,HOP-62; [4],> 100 µM
same,TGI,HOP-62; read-out: pTGI,> 100 µM
